The subject of one data set is Liver microsomes. Nature of the data set: Intrinsic clearance in human liver microsomes. The class given is ADME, Microsome. The procedure, abridged:
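Metabolic depletion in pooled human liver microsomes (0.1 mg/mL protein), substrate 0.3 μmol/L, final DMSO 0.01%. Matrix: 100 mmol/L phosphate pH 7.4 with 0.1 mmol/L EDTA. Reaction started with an NADPH-generating system (β-NADP+, G6P, MgCl2, G6PDH) and run at 37 °C for 0 and 15 min. Quenched with acetonitrile/methanol plus internal standard; analysed by LC/MS/MS.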
On the technique in general: Microsomes from liver hold many membrane-bound enzymes, among them those of drug oxidation.

A short description of data set [1]: Oral bioavailability in Sprague-Dawley rat at 10 mg/kg. It counts as ADME, organism-based. Particulars: in vivo. The procedure, abridged: (§1)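 Fasted male Sprague-Dawley rats, n = 3 per route. IV dose 3 mg/kg from a 3 mg/mL solution in 1% ethanol–0.1 mol/L HCl–glucose. PO dose 10 mg/kg from a 2 mg/mL solution in 5% ethanol–0.1 mol/L HCl–glucose. Jugular blood sampled at 0.083 (iv only), 0.25, 0.5, 1, 2, 4, 6 and 8 h. Plasma deproteinized with acetonitrile plus internal standard, quantified by LC/MS/MS. Mean ± SEM of three animals.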

Data set [2] can be described thus: AUC in Sprague-Dawley rat at 10 mg/kg, po. The class given is ADME, organism-based. Set-up: dose 10 mg/kg, route oral. Particulars: plasma. In outline:
as §1

Data set [3] in a line: Tmax in Sprague-Dawley rat at 10 mg/kg, po. It counts as ADME, organism-based. Set-up: dose 10 mg/kg, route oral. The conditions noted are these: in vivo. In outline:
as §1

A short description of data set [4]: Cmax in Sprague-Dawley rat at 10 mg/kg, po. The class given is ADME, organism-based. Details: dose 10 mg/kg, route oral. The conditions noted are these: in vivo. The procedure, abridged: as §1
A short description of data set [5]: AUC in Sprague-Dawley rat at 3 mg/kg, iv. The class given is ADME, organism-based. Details: dose 3 mg/kg, route intravenous. Particulars: plasma. In outline:
as §1

The nature of data set [6]: Half life in Sprague-Dawley rat at 3 mg/kg, iv. The class given is ADME, organism-based. Set-up: dose 3 mg/kg, route intravenous. Particulars: in vivo. The procedure, abridged: as §1
Data set [7] in a line: Volume of distribution at steady state in Sprague-Dawley rat at 3 mg/kg, iv. It counts as ADME, organism-based. Details: dose 3 mg/kg, route intravenous. The conditions noted are these: in vivo, read-out: Vdss. In outline:
as §1

Data set [8] is described as follows: Plasma clearance in Sprague-Dawley rat at 3 mg/kg, iv. The class given is ADME, organism-based. Details: dose 3 mg/kg, route intravenous. The procedure, abridged:
as §1

As for `COCc1cc(OC)c(-c2csc3c(N(CC4CCOCC4)CC4CC4)c(OC)nn23)c(OC)c1`, in the data set on Liver microsomes, the intrinsic clearance turned out to be 460 µL/min/mg.

`COCc1cc(OC)c(-c2csc3c(N(CC4CC4)CC4(F)CCOCC4)c(OC)nn23)c(OC)c1`: the intrinsic clearance with Liver microsomes is 550 µL/min/mg.

With `COCc1cc(OC)c(-c2csc3c(N(CC4CC4)CC4CCCOC4)c(OC)nn23)c(OC)c1` (configuration not stated), the intrinsic clearance in the data set on Liver microsomes was 550 µL/min/mg.

`COCc1cc(OC)c(-c2csc3c(N(CC4CC4)CC4CCCCO4)c(OC)nn23)c(OC)c1` (configuration not stated): the intrinsic clearance in the data set on Liver microsomes was 870 µL/min/mg.

On to `COCc1cc(OC)c(-c2csc3c(N(CC4CC4)CC4CCOC4)c(OC)nn23)c(OC)c1` (configuration not stated), for which the intrinsic clearance in the data set on Liver microsomes turned out to be 530 µL/min/mg.

In the data set on Liver microsomes, `COCc1cc(OC)c(-c2csc3c(N(CC4CC4)CC4CCCO4)c(OC)nn23)c(OC)c1` (configuration not stated) gave an intrinsic clearance of 1020 µL/min/mg.

For the compound `COCCN(CC1CC1)c1c(OC)nn2c(-c3c(OC)cc(COC)cc3OC)csc12`, in the data set on Liver microsomes, the intrinsic clearance came to 960 µL/min/mg.

In turn, `COCc1cc(OC)c(-c2csc3c(N(CC4CC4)C4CCOCC4)c(OC)nn23)c(OC)c1` displayed an intrinsic clearance in the data set with Liver microsomes of 180 µL/min/mg.

`CCN(c1c(OC)nn2c(-c3c(OC)cc(COC)cc3OC)csc12)C1CCOCC1` gave an intrinsic clearance with Liver microsomes of 200 µL/min/mg.

As for `CCCN(c1c(OC)nn2c(-c3c(OC)cc(COC)cc3OC)csc12)C1CCOCC1`, the intrinsic clearance with Liver microsomes came to 220 µL/min/mg.

Take `COCc1cc(OC)c(-c2csc3c(N(CCC4CC4)C4CCOCC4)c(OC)nn23)c(OC)c1`: the intrinsic clearance with Liver microsomes was 180 µL/min/mg.

In turn, `CCCCN(c1c(OC)nn2c(-c3c(OC)cc(COC)cc3OC)csc12)C1CCOCC1` yielded an intrinsic clearance with Liver microsomes of 200 µL/min/mg.

Compound `COCc1cc(OC)c(-c2csc3c(N(C(C)C)C4CCOCC4)c(OC)nn23)c(OC)c1` yielded an intrinsic clearance in the data set on Liver microsomes of 670 µL/min/mg.

In the data set on Liver microsomes, `COCc1cc(OC)c(-c2csc3c(N(CC(C)C)C4CCOCC4)c(OC)nn23)c(OC)c1` gave an intrinsic clearance of 360 µL/min/mg.

Turning to `CCCN(c1c(OC)nn2c(-c3c(OC)cc(COCC)cc3OC)csc12)C1CCOCC1`, in the data set on Liver microsomes, the intrinsic clearance amounted to 340 µL/min/mg.

Consider `CCCN(c1c(OC)nn2c(-c3c(OC)cc(C#N)cc3OC)csc12)C1CCOCC1`, for which the intrinsic clearance in the data set on Liver microsomes came to 150 µL/min/mg.

On to `CCCN(c1c(OC)nn2c(-c3c(Cl)cc(COC)cc3OC)csc12)C1CCOCC1`, for which the intrinsic clearance in the data set on Liver microsomes is 370 µL/min/mg.

The bioavailability is dose-corrected exposure relative to a reference, in per cent. One may read the AUC as the area under the concentration-time curve, a measure of exposure. A low value points to less exposure. Usually Tmax stands for the time at which the peak concentration occurs. The Cmax is the highest concentration seen after dosing. One may read the half-life as the time needed for the level to fall by half in the phase considered. One may read the clearance as a measure of how efficiently the substance is removed, as volume per time. A low value points to a low capacity for elimination. `CCCCN(c1c(OC)nn2c(-c3c(OC)cc(COCC)cc3OC)csc12)C1CCOCC1`: in [1], the bioavailability was found to be 23%. The AUC worked out at 1240 ng·h/mL in data set [2] and 1580 ng·h/mL in data set [5]. For the same compound, the Tmax in data set [3] was found to be 0.5 h. Further, the Cmax in data set [4] came out at 540 ng/mL. In data set [6], this compound gave a half-life of 5.2 h. The Vd in [7] was found to be 6.32 L/kg. In data set [8], this compound had a clearance of 32.2 mL/min/kg. The compound further returned an intrinsic clearance in the data set on Liver microsomes of 220 µL/min/mg.

In the case of `CCCCN(c1c(OC)nn2c(-c3c(OC)cc(C#N)cc3OC)csc12)C1CCOCC1`, the intrinsic clearance with Liver microsomes worked out at 150 µL/min/mg.
